Compound activity (PubChem BioAssay)
Rows were chosen to be rich in hits. Some 5.8% of all compounds tested hit in one or more screens of this group.
Pf Dd2 growth = P. falciparum Dd2 growth inhibition; SYBR Green, 72 h; hits give low values; activity change, % at 10 µM; 94,000 compounds, 2.3% hits; in the data active = activity change below about -80%; inconclusive = no clear call, values can overlap the other calls
T cruzi growth-1 = T. cruzi proliferation inhibition | T. cruzi beta-gal in NIH3T3, GalScreen luminescence, 90 h | inhibition, % at 8.34 µM | 77,000 compounds, 5.9% hits;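 active = mean inhibition above about 93%, with at least 55% of replicates each passing it, limit read from the data, passing the limit was not always enough; inconclusive = only one of those two conditions holds; inactive = neither condition holds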
IDH1 R132H inh = IDH1 R132H (human) inhibition. O75874. IDH1 R132H reductase, diaphorase/resazurin fluorescence, 60 min. inhibition, % at 10 µM. 70,000 compounds, 0.18% hits; in the data active = inhibition above about 34%; inconclusive = no clear call, values can overlap the other calls; inactive = below about 11%;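 also: 0% = DMSO and 100% = no enzyme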
KDM4C inh = blocks human GASC-1 (KDM4C) demethylase activity; Q9H3R0; GST-KDM4C 2-372, H3K9me3 peptide, LANCE TR-FRET; inhibition, % at 12.5 µM; 96,000 compounds, 0.15% hits; AID 720574;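 active = mean replicate inhibition above about 25%, with at least 55% of replicates also reaching it, limit read from the data, passing the limit was not always enough; inconclusive = only one of those two conditions met; inactive = neither condition met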
Target sequence (Q9H3R0 2-372 limits assumed): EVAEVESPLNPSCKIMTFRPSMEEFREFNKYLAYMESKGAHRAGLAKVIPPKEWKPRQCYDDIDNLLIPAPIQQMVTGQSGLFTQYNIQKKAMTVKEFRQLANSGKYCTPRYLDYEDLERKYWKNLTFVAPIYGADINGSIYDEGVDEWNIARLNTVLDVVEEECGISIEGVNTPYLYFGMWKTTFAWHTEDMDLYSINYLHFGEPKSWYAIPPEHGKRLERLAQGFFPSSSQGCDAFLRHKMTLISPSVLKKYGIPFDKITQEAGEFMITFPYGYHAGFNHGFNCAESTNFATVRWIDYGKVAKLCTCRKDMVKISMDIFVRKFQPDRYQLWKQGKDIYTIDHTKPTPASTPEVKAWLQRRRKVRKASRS
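System: N-terminal GST-fused human GASC-1 (KDM4C) fragment, residues 2-372 / Amount: 10 nM GST-KDM4C in enzyme reaction / Also added: H3K9me3 peptide with Fe(II)/2OG / Times: 30 min demethylation and 1 h detection at room temperature / Signal: LANCE TR-FRET / Read-out basis: Fall in 671/618 emission ratio as inhibition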
T cruzi growth-2 = Trypanosoma cruzi proliferation inhibition; AID 651739; shares compounds with T cruzi growth-1; inhibition, % at 8.35 µM; 5,600 compounds, 72% hits; T. cruzi beta-gal in NIH3T3, GalScreen luminescence, 90 h;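 active = mean replicate inhibition above about 95% and at least 55% of replicates individually reaching it, limit read from the data; inconclusive = only one of the two criteria is met; inactive = neither criterion is met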
T cruzi growth-3 = inhibitors of T. cruzi proliferation; shares compounds with T cruzi growth-1; T. cruzi beta-gal in NIH3T3, GalScreen luminescence, 90 h; inhibition, % at 2.09 µM; 5,600 compounds, 21% hits; AID 651740;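 active = mean inhibition above about 95%, with at least 55% of replicates also reaching it, limit read from the data; inconclusive = meets just one of the two conditions; inactive = meets neither condition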;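 also: plate controls were neutral control median for no effect and positive control median for full effect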
3T3 cytotox = kills mouse NIH/3T3 fibroblasts; cytotoxicity (signal decrease), % at 8.35 µM; 5,600 compounds, 14% hits; NIH/3T3 viability, CellTiter-Glo ATP luminescence, 90 h; AID 651742; shares compounds with T cruzi growth-1;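 active = mean signal decrease across replicates above about 35% based on untreated-well scatter, with enough replicates individually passing, limit read from the data; inconclusive = no rule stated though some were filed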;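 also: 0% = median of neutral control wells and 100% = median of positive control wells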
3T3 cytotox 2 = kills mouse NIH/3T3 fibroblasts; shares compounds with T cruzi growth-1; NIH/3T3 viability, CellTiter-Glo ATP luminescence, 90 h; inhibition, % at 24.9 µM; 5,600 compounds, 56% hits; AID 651744;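 active = mean loss of cell viability signal at or above a set limit, and enough replicates individually reaching it; inconclusive = meets only the mean limit or only the replicate share; inactive = meets neither condition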;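 also: 0% = median of neutral control wells and 100% = median of positive control wells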
Starred values were filed as active, the others as inactive; ? = inconclusive; nt = not tested or not shown.

SMILES	Pf Dd2 growth	T cruzi growth-1	IDH1 R132H inh	KDM4C inh	T cruzi growth-2	T cruzi growth-3	3T3 cytotox	3T3 cytotox 2
C[C@H](O)C#Cc1ccc([C@H]2[C@@H](CO)N3CCCCN(C(=O)c4cccc(F)c4)C[C@@H]23)cc1	43	104*	nt	-1	89	62	-14	24
C[C@@H]1CN([C@H](C)CO)C(=O)c2cc(NC(=O)C3CCCCC3)ccc2O[C@@H](C)CCCCO[C@H]1CN(C)Cc1ccc(C(F)(F)F)cc1	?	?	nt	-1	101*	109*	11	49*
COc1ccc(-c2ccc([C@H]3[C@@H](C#N)N(C(=O)NC(C)C)[C@H]3CO)cc2)cc1	-80	98*	nt	-3	105*	109*	12	34*
C/C=C/c1ccc([C@H]2[C@@H](CO)N(Cc3cccnc3)C23CN(C(=O)CC)C3)cc1	-19	nt	nt	0	nt	nt	nt	nt
Cc1ccccc1S(=O)(=O)N1CC[C@@H]2[C@H]1c1cc(-c3ccccc3F)ccc1N[C@@H]2CO	2	-11	nt	0	nt	nt	nt	nt
COc1ccc(S(=O)(=O)N(C)C[C@H]2OCCCC[C@H](C)Oc3ccc(NS(=O)(=O)c4ccc(C)cc4)cc3C(=O)N([C@H](C)CO)C[C@H]2C)cc1	-83*	?	nt	-1	107*	93	-7	12
CO[C@@H]1CN(C)C(=O)c2ccc(NC(=O)c3ccccc3)cc2OC[C@@H](C)NC[C@@H]1C	33	nt	0	-1	nt	nt	nt	nt
C[C@@H]1CN([C@@H](C)CO)C(=O)Cc2cc(NC(=O)Nc3cccc4ccccc34)ccc2O[C@H]1CN(C)Cc1ccc2c(c1)OCO2	-7	109*	0	-1	110*	70	29	-2
OC[C@@H]1[C@H](c2ccc(-c3cccnc3)cc2)[C@@H]2CN(CC3CC3)CCCCN12	-72	104*	nt	0	67	17	0	-9
C[C@H]1CN([C@@H](C)CO)C(=O)c2cc(C#CCc3ccccc3)cnc2O[C@@H]1CN(C)Cc1cccc(F)c1	-52	?	0	-2	90	89	-34	104*
C[C@H]1CCCCO[C@H](CN(C)S(=O)(=O)c2ccc(Cl)cc2)[C@@H](C)CN([C@@H](C)CO)C(=O)c2cc(NC(=O)CCC(F)(F)F)ccc2O1	-73	105*	4	-2	103*	70	0	19
COc1cccc(S(=O)(=O)N2CCCCN3[C@H](CO)[C@H](c4ccc(C5=CCCCC5)cc4)[C@@H]3C2)c1	-49	70	nt	0	nt	nt	nt	nt
C[C@@H]1CN([C@@H](C)CO)C(=O)Cc2cc(NC(=O)C3CC3)ccc2O[C@H]1CN(C)CC1CCCCC1	-17	-32	0	-4	nt	nt	nt	nt
C[C@@H]1CN([C@H](C)CO)C(=O)c2cc(-c3cccc(C(=O)N(C)C)c3)cnc2O[C@@H]1CN(C)S(=O)(=O)c1ccccc1	7	nt	18	-3	nt	nt	nt	nt
C[C@H]1CN([C@@H](C)CO)S(=O)(=O)c2ccc(-c3ccncc3)cc2O[C@H]1CN(C)Cc1ccccc1	-35	82	1	5	nt	nt	nt	nt
C[C@@H]1CCCCO[C@H](CN(C)Cc2ccc(C(F)(F)F)cc2)[C@@H](C)CN([C@H](C)CO)C(=O)c2cc(NC(=O)Nc3ccccc3)ccc2O1	48	96*	-1	0	98*	111*	25	20
C[C@@H]1CCCCO[C@@H](CN(C)C(=O)C2CCCCC2)[C@H](C)CN([C@H](C)CO)C(=O)c2cc(N(C)C)ccc2O1	8	?	-1	6	3	-6	-9	-4
C[C@H](CO)N1C[C@H](C)[C@H](CN(C)C(=O)C2CC2)Oc2cc(-c3cccc(C#N)c3)ccc2S1(=O)=O	-24	76	0	-1	nt	nt	nt	nt
O=S(=O)(Cc1ccccc1)N1CCCCN2[C@H](C1)[C@H](c1ccc(-c3ccc(F)cc3)cc1)[C@@H]2CO	7	110*	nt	0	101*	41	14	105*
C[C@@H]1CN([C@@H](C)CO)C(=O)c2cc(NS(C)(=O)=O)ccc2O[C@@H]1CN(C)Cc1ccc(-c2ccccc2)cc1	4	nt	-1	0	nt	nt	nt	nt
C[C@H](O)C#Cc1ccc([C@H]2[C@H]3CN(C(=O)c4ccncc4)CCCCN3[C@H]2CO)cc1	17	101*	nt	1	-4	1	-9	11
Cc1ccc(S(=O)(=O)N(C)C[C@@H]2OCCCC[C@@H](C)Oc3ccc(NC(=O)c4ccccc4)cc3C(=O)N([C@@H](C)CO)C[C@H]2C)cc1	-81*	100*	4	0	108*	22	33	31*
O=C(C[C@H]1C[C@@H]2c3cc(NC(=O)NC4CCCCC4)ccc3O[C@@H]2[C@H](CO)O1)NCCc1ccccc1	1	nt	nt	-8	nt	nt	nt	nt
Cc1ccccc1S(=O)(=O)N1CCCCN2[C@H](C1)[C@H](c1ccc(-c3cccc(F)c3)cc1)[C@@H]2CO	-33	103*	nt	-1	103*	106*	-12	57*
C[C@@H]1CN([C@H](C)CO)C(=O)c2cc(NS(C)(=O)=O)ccc2O[C@@H](C)CCCCO[C@@H]1CN(C)C(=O)CCCN(C)C	23	100*	nt	1	54	0	18	-2
SMILES	Pf Dd2 growth	T cruzi growth-1	IDH1 R132H inh	KDM4C inh	T cruzi growth-2	T cruzi growth-3	3T3 cytotox	3T3 cytotox 2
C[C@H](CO)N1C[C@H](C)[C@H](CN(C)C(=O)Nc2ccc(F)cc2)Oc2ccc(NS(=O)(=O)c3ccc(Cl)cc3)cc2C1=O	14	21	5	1	nt	nt	nt	nt
N#Cc1ccc(-c2ccc3c(c2)[C@H]2[C@H](CCN2S(=O)(=O)c2cccc(F)c2)[C@H](CO)N3)cc1	-9	13	nt	-2	nt	nt	nt	nt
C[C@@H]1CN([C@@H](C)CO)C(=O)c2cc(C#CCN(C)C)cnc2O[C@H]1CN(C)S(=O)(=O)c1ccccc1	-14	97*	-1	3	102*	87	-23	-6
C[C@H](CO)N1C[C@H](C)[C@@H](CN(C)S(=O)(=O)c2cccs2)OCCCC[C@H](C)Oc2ccc(NC(=O)c3ccccc3)cc2C1=O	-23	88	1	-3	nt	nt	nt	nt
C[C@H](CO)N1C[C@H](C)[C@H](CN(C)C)Oc2ccc(NC(=O)Nc3ccc(F)cc3)cc2C1=O	-3	nt	2	7	nt	nt	nt	nt
C[C@H]1CN([C@@H](C)CO)C(=O)Cc2cc(NC(=O)c3ccncc3)ccc2O[C@H]1CN(C)S(=O)(=O)c1ccccc1	3	nt	1	-3	nt	nt	nt	nt
Cc1nn(C)cc1NC(=O)C[C@@H]1CC[C@@H]2[C@H](COc3ccc(NC(=O)C(C)C)cc3C(=O)N2C)O1	-27	44	nt	6	nt	nt	nt	nt
CC(C)C#Cc1ccc([C@H]2[C@@H](C#N)N(C(=O)c3ccccn3)[C@@H]2CO)cc1	-22	?	nt	2	104*	102*	9	5
CS(=O)(=O)N1[C@@H](C#N)[C@@H](c2ccc(C#CC3CC3)cc2)[C@@H]1CO	-28	103*	nt	-2	107*	?	-22	16
CC(C)C#Cc1ccc([C@@H]2[C@H]3CN(S(=O)(=O)Cc4ccccc4)CCCCN3[C@H]2CO)cc1	-24	101*	nt	0	98*	89	18	106*
COCC(=O)N1C[C@H](C)[C@@H](OC)CN(C)C(=O)c2cc(NC(=O)Nc3ccccc3)ccc2OC[C@H]1C	11	-8	0	-2	nt	nt	nt	nt
C[C@H](CO)N1C[C@H](C)[C@@H](CN(C)Cc2ccc(C(=O)Nc3ccccc3N)cc2)Oc2c(NS(=O)(=O)c3ccccc3)cccc2C1=O	-37	nt	0	0	nt	nt	nt	nt
